# Assay results as given in ChEMBL document CHEMBL4715732, “4-Phenylureido/thioureido-substituted 2,2-dimethylchroman analogs of cromakalim bearing a bulky 'carbamate' moiety at the 6-position as potent inhibitors of glucose-sensitive insulin secretion” (Eur J Med Chem, 2016).
# Columns and labels:
# [1] = tested on: Aorta; experiment: Myorelaxant activity in aortic rings isolated from Wistar rat assessed as reduction in KCl-induced contractions measured after 60 mins in presence of 80 mM KCl by force-displacement transducer; assay type: functional, tissue-based; details: 1 h, in the assay text read “30 mM KCl” for “80 mM KCl”
# Summary of the method: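 Endothelium-free rat aorta rings were contracted with 30 mM or 80 mM K+, with 1 or 10 μM glibenclamide present for some 30 mM series. Agent was applied cumulatively. EC50 is the concentration giving 50% relaxation of the KCl-induced contraction, reported as mean ± SEM (n).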
# [2] = Residual glucose-induced insulin secretion in Wistar rat pancreatic islets at 1 uM incubated for 90 mins in presence of 16.7 mM glucose by radioimmunological assay relative to control; details: Pancreatic islet, 1.5 h
# [3] = Residual glucose-induced insulin secretion in Wistar rat pancreatic islets at 10 uM incubated for 90 mins in presence of 16.7 mM glucose by radioimmunological assay relative to control; details: Pancreatic islet, 1.5 h
Compound,EC50 [1] [µM],residual insulin secretion at 1 µM [2] [%],residual insulin secretion at 10 µM [3] [%]
CCOC(=O)Nc1ccc2c(c1)C(NC(=S)Nc1cccc(Cl)c1)CC(C)(C)O2 (racemic),22.7,73.7,21.5
COC(=O)Nc1ccc2c(c1)C(NC(=S)Nc1cccc(C#N)c1)CC(C)(C)O2 (racemic),4.8,85.1,29.3
COC(=O)Nc1ccc2c(c1)C(NC(=S)Nc1ccc(Cl)cc1)CC(C)(C)O2 (racemic),24.4,84.9,22.8
COC(=O)Nc1ccc2c(c1)C(NC(=S)Nc1ccc(C#N)cc1)CC(C)(C)O2 (racemic),> 30,93.8,27.8
CCOC(=O)Nc1ccc2c(c1)C(NC(=O)Nc1cccc(Cl)c1)CC(C)(C)O2 (racemic),13.1,82.8,36.1
CC(C)(C)OC(=O)Nc1ccc2c(c1)C(NC(=O)Nc1ccc(Cl)cc1)CC(C)(C)O2 (racemic),9.4,86.1,36.4
CCOC(=O)Nc1ccc2c(c1)C(NC(=O)Nc1ccc(Cl)cc1)CC(C)(C)O2 (racemic),21.2,92.1,49.9
CC(C)OC(=O)Nc1ccc2c(c1)C(NC(=O)Nc1ccc(C#N)cc1)CC(C)(C)O2 (racemic),17.7,80.7,14.1
CC(C)(C)OC(=O)Nc1ccc2c(c1)C(NC(=O)Nc1cccc(Cl)c1)CC(C)(C)O2 (racemic),18.7,86.4,11
COC(=O)Nc1ccc2c(c1)C(NC(=O)Nc1cccc(C#N)c1)CC(C)(C)O2 (racemic),16.9,88.3,9.4
CC(C)OC(=O)Nc1ccc2c(c1)C(NC(=S)Nc1ccc(C#N)cc1)CC(C)(C)O2 (stereo not given),7.2,86,14.8
CCOC(=O)Nc1ccc2c(c1)C(NC(=S)Nc1cccc(C#N)c1)CC(C)(C)O2 (racemic),12.3,77.6,14.8
CCOC(=O)Nc1ccc2c(c1)C(NC(=S)Nc1ccc(Cl)cc1)CC(C)(C)O2 (racemic),8.9,78.4,22
COC(=O)Nc1ccc2c(c1)C(NC(=O)Nc1ccc(Cl)cc1)CC(C)(C)O2 (racemic),> 30,92.7,53.7
CC(C)OC(=O)Nc1ccc2c(c1)C(NC(=O)Nc1cccc(Cl)c1)CC(C)(C)O2 (racemic),12.6,92,23.7
CCOC(=O)Nc1ccc2c(c1)C(NC(=S)Nc1ccc(C#N)cc1)CC(C)(C)O2 (racemic),19.4,80.2,10.2
CCOC(=O)Nc1ccc2c(c1)C(NC(=O)Nc1ccc(C#N)cc1)CC(C)(C)O2 (racemic),> 30,79.5,17.4
COC(=O)Nc1ccc2c(c1)C(NC(=O)Nc1cccc(Cl)c1)CC(C)(C)O2 (racemic),> 30,92,35.7
CC(C)OC(=O)Nc1ccc2c(c1)C(NC(=S)Nc1cccc(Cl)c1)CC(C)(C)O2 (racemic),11,81.5,19.3
CC(C)OC(=O)Nc1ccc2c(c1)C(NC(=S)Nc1ccc(Cl)cc1)CC(C)(C)O2 (racemic),10.4,81.2,14.9
CCOC(=O)Nc1ccc2c(c1)C(NC(=O)Nc1cccc(C#N)c1)CC(C)(C)O2 (racemic),14.2,81,5.9
COC(=O)Nc1ccc2c(c1)C(NC(=S)Nc1cccc(Cl)c1)CC(C)(C)O2 (racemic),15.4,84.2,26.1
CC(C)OC(=O)Nc1ccc2c(c1)C(NC(=O)Nc1cccc(C#N)c1)CC(C)(C)O2 (racemic),12.1,50.5,12.7
CC(C)OC(=O)Nc1ccc2c(c1)C(NC(=O)Nc1ccc(Cl)cc1)CC(C)(C)O2 (racemic),46.2,92.3,48.7
COC(=O)Nc1ccc2c(c1)C(NC(=O)Nc1ccc(C#N)cc1)CC(C)(C)O2 (racemic),> 30,89.7,36.9
CC1=Nc2ccc(Cl)cc2S(=O)(=O)N1 [DIAZOXIDE],–,91,80.8
CC1(C)Oc2ccc(C#N)cc2C(N2CCCC2=O)C1O (racemic) [CROMAKALIM],–,95.3,94.4
CC(C)(C)OC(=O)Nc1ccc2c(c1)C(NC(=O)Nc1ccc(C#N)cc1)CC(C)(C)O2 (racemic),6.5,53.4,5.8
CC(C)OC(=O)Nc1ccc2c(c1)C(NC(=S)Nc1cccc(C#N)c1)CC(C)(C)O2 (racemic),5.6,79.3,14.2
